Hits are enriched below; roughly 2.4% of the tested compounds scored in any of these assays.
STEP inh = inhibitors of human striatal-enriched phosphatase STEP | recombinant STEP, OMFP fluorogenic substrate, fluorescence | inhibition, % at 20 µM | P54829 | 360,000 compounds, 0.25% hits;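 active = inhibition at 20 µM, scaled per plate between control wells, above about 37%, limit read from the data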
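Also added – OMFP at 25 µM · Test system – STEP tyrosine phosphatase · Technique – FITC-channel fluorescence of OMFP product · Schedule – 20 min at room temperature, dark · Evaluation – control-normalized % inhibition with plate pattern correction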
NadD inh = inhibitors of Staphylococcus aureus NadD; purified NadD enzyme, colorimetric absorbance read-out; inhibition, % at 20 µM; 360,000 compounds, 0.78% hits; AID 602399; in the data active = inhibition above about 26%
Scp-1 inhibitor = Scp-1 (human) phosphatase inhibition; inhibition, % at 20 µM; Q9GZU7; AID 493091; Recombinant Scp1, phosphopeptide, malachite green phosphate absorbance; 340,000 compounds, 0.88% hits;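 active = inhibition above about 50% at 20 µM, limit read from the data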
Target sequence (Q9GZU7 76-261 limits assumed): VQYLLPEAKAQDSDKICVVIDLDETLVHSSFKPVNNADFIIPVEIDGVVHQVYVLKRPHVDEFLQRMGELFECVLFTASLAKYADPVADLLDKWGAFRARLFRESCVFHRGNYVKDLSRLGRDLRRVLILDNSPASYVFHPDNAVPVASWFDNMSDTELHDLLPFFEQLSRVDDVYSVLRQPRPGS
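System: truncated SCP-1 phosphatase (76-261aa); medium: Tris acetate buffer pH 5.5 with MgCl2 and Tween-20; incubation: 45 min room-temperature reaction, 5 min colour, 30 min stabiliser; compound: single 20 µM dose, 1% DMSO; reagent: Phosphorylated 17-residue peptide substrate; read-out: % inhibition at 20 µM; technique: colorimetric free-phosphate detection, absorbance 630 nm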
SUMO1 PPI mod = alters human SUMO1 binding to SIM partners. P63165. SUMO1 binding to a labelled peptide, TR-FRET, 1 h. inhibition, % at 20 µM. 360,000 compounds, 0.33% hits. AID 602429; in the data active = inhibition above about 37%
Target sequence (P63165 whole entry, looked up): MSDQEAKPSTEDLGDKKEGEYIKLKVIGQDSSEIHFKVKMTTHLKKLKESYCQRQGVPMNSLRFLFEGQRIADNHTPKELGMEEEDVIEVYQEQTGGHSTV
DNMT1 block = DNMT1 (human) enzyme inhibition. P26358. DNMT1 molecular beacon, Hinp1I cleavage, fluorescence. inhibition (reported as % activation of signal), % at 10 µM. 360,000 compounds, 0.83% hits; in the data active = inhibition above about 50%
LMPTP block = LMPTP (human) inhibition | inhibition, % at 20 µM | AID 651560 | recombinant LMPTP-A, OMFP fluorogenic substrate, fluorescence intensity | 360,000 compounds, 0.22% hits;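 active = compounds that cut the enzyme signal by at least half of the control window in the single-dose screen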
Target sequence (P24666 whole entry, looked up): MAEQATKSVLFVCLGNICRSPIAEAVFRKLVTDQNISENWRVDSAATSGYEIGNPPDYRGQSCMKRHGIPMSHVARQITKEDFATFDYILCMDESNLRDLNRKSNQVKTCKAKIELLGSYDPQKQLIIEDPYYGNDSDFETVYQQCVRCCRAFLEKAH
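Test system – LMPTP-A phosphatase enzyme · Quantity – 0.625 nM LMPTP-A final · Reagent – OMFP substrate, 400 µM final · Dosing – one test concentration per compound, 20 µM, with 3% DMSO overall · Timing – 50 min enzyme reaction at room temperature, protected from light · Detection – fluorescence intensity · Controls – substrate-only low control, DMSO enzyme-plus-substrate high control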
STEP conf = confirmation of human STEP phosphatase inhibitors; recombinant STEP, OMFP fluorogenic substrate, fluorescence; shares compounds with STEP inh; AID 623866; inhibition, % at 20 µM; 520 compounds, 32% hits; call rule not given here
Each line names hits and unclear results; the compound was inactive in the other large screens (follow-up assays come after a bar, where shown).

Cc1nn(C2CCS(=O)(=O)C2)c(C)c1C=O (stereo unspecified)	none
Cc1ccccc1COc1cccc(/C=N/NC(=O)c2nnn(-c3nonc3N)c2C)c1	STEP inh 91.1 | STEP conf inactive
CN(C)S(=O)(=O)c1ccc(N2CCCC2)c(C(=O)NCC2CCCCC2)c1	none
CN(C(=O)c1cccc(NC(=O)Cc2ccc(NC(=O)C3CCCN(C(=O)C4CCCCC4)C3)cc2)c1)C1CCC1 (stereo unspecified)	none
CSCCC(NC(=O)c1ccco1)C(=O)NCc1ccc2c(c1)OCO2 (stereo unspecified)	none
COc1ccc(N2C(=O)CSC23C(=O)Nc2ccccc23)cc1OC (stereo unspecified)	STEP inh 47.7 | STEP conf inactive
Cn1c(O)c(N=NC(=O)c2ccccc2O)c2ccccc21	none
Cc1ccccc1-n1nc(CSc2nc3ccccc3[nH]2)c(-c2ccccc2)c1N	STEP inh 58.2 | STEP conf inactive
COc1ccc(C)cc1NC(=O)CCCN1C(=O)C2CC=CCC2C1=O (stereo unspecified)	none
CN(Cc1c(C(=O)N/N=C/c2ccccc2)nnn1-c1nonc1N)c1ccccc1	none
O=C(NCCCNC(=O)c1cnccn1)c1ccc(Br)cc1	STEP inh 59.4 | STEP conf inactive
Cc1cc(C)c(C(=O)COC(=O)Cn2cnnn2)cc1C	none
CCn1c(SCC(=O)NC2CCCCC2)nc2ccccc2c1=O	none
c1ccc(OCc2nnc3n2N=C(c2ccccc2)CS3)cc1	STEP inh 70.3 | STEP conf inactive
COc1cc([N+](=O)[O-])ccc1-c1ccc(/C=N\n2cnnc2)o1	none
C/C=C1\NC(=O)[C@H](C)NC(=O)[C@@H](NC(=O)[C@@H](Cc2ccc(O)cc2)NC(=O)[C@@H](NC(=O)/C(C)=C/C)C(C)C)[C@@H](C)OC(=O)[C@H](CCCCc2ccc(O)cc2)NC(=O)[C@@H](CCC(=O)O)NC1=O	none
CCN(CC(O)Cn1c2ccccc2c2ccccc21)S(=O)(=O)c1ccc(C)cc1 (stereo unspecified)	none
COC(=O)c1ccc(/C=N/NC(=O)C2CC(=O)N(c3ccc(OC)cc3)C2)cc1 (stereo unspecified)	none
Nc1nc(-c2ccc(NC(=O)c3ccco3)cc2)cs1	none
COc1cc(NC(=O)c2ccc(-c3cccnc3)c3ccoc23)cc(OC)c1OC	none (no result: Scp-1 inhibitor)
COc1ccccc1-c1nc(SCC(=O)Nc2cc(C)on2)c2c(=O)n(C)c(=O)n(C)c2n1	none
Cc1nnc(N(C)C(=O)c2ccc3c(c2)OCO3)s1	none
CSc1ccccc1NC(=O)CN(C)C(=O)c1cccc(S(=O)(=O)N(C)C)c1	STEP inh 49.4 | STEP conf inactive
Cc1ccc(-n2ncc3c(=O)[nH]c(SCC(=O)N4CCCC4)nc32)cc1C	none
CC1(C)CC(=O)C=C(NNC(=O)c2ccc(N)cc2)C1	STEP inh 120.3 | STEP conf inactive
CCN1C(=O)[C@H]2[C@@H](c3ccc(C)cc3)N[C@]3(CCCN(Cc4cccn4C)C3=O)[C@H]2C1=O	none (no result: Scp-1 inhibitor)
CC(OC(=O)c1cccc(S(=O)(=O)Nc2cccc(C(F)(F)F)c2)c1)C(=O)Nc1ccc2c(c1)OCCO2 (stereo unspecified)	STEP inh 60.7 | STEP conf inactive
N#Cc1cc2cc3c(cc2nc1Cl)OCCO3	STEP inh 48.8 (no result: Scp-1 inhibitor) | STEP conf inactive
CCOc1ccc(CCNC(=O)CS(=O)(=O)Cc2nc(-c3ccc(OC)cc3)oc2C)cc1	STEP inh 44.0 | STEP conf 19.5
CC(C)[C@H](NC(=O)N1CC(=O)Nc2ccccc21)C(=O)Nc1nccs1	STEP inh 92.0 | STEP conf inactive
Cc1ccc(C(=O)N/N=C\c2ccc(-c3ccc([N+](=O)[O-])cc3)o2)cn1	STEP inh 59.5 | STEP conf inactive
CCC(C)(C)n1nnnc1C(C(C)C)N(CCN1CCOCC1)Cc1cc2cccc(C)c2[nH]c1=O (stereo unspecified)	none
CC1=CC(C)(C)N(C(=O)CN2C(=O)CCC2=O)c2ccc(C)cc21	none
O=[N+]([O-])c1ccc(/C=N/Nc2ncc(Br)cn2)cc1	none
CCC(C)(C(=O)NC1CCCC1)N(Cc1cccs1)C(=O)Cc1cccs1 (stereo unspecified)	STEP inh 89.7 | STEP conf inactive
Cc1ccc(C)c(NC(=O)c2cccc(Oc3ccc([N+](=O)[O-])cc3Cl)c2)c1	STEP inh 76.8 | STEP conf inactive
Cn1c(CSc2ncccn2)nnc1SCC(=O)N1CCCc2ccccc21	STEP inh 52.6 | STEP conf inactive
Nc1cc(OC(=O)c2ccc(F)cc2)nn1S(=O)(=O)c1ccccc1	none
O=C(O)CCCCCn1c(SCc2cc(=O)n3cc(Cl)ccc3n2)nc2ccsc2c1=O	STEP inh 64.6 | STEP conf inactive
COc1cc(C)c(NC(=S)Nc2cccc(Cl)c2C)cc1OC	STEP inh 48.2 | STEP conf inactive
Clc1ccc(Cl)c(-c2nc(-c3ccncc3)no2)c1	STEP inh 44.0 | STEP conf 11.8
CCCCN(CC)Cc1ccc(CNC(=S)Nc2c(C)cc(C)cc2C)o1	STEP inh 84.8 | STEP conf 45.2
COc1ccccc1NC(=O)NCCN1CCCCC1	none
CCOc1ccccc1N(C)C(=O)CCS(=O)(=O)c1ccc2c(c1)NC(=O)CO2	none
Cc1c(C)c2ccc(OCC(=O)Nc3ccc(S(N)(=O)=O)cc3)c(C)c2oc1=O	STEP inh 46.4 | STEP conf 74.3
Cc1ccccc1/C=N/Nc1nc2ccccc2c(=O)n1O	STEP inh 76.2 | STEP conf inactive
COc1ccc(Cl)cc1NCC(=O)Nc1ccc(OC)c(S(=O)(=O)N2CCCCC2)c1	none
COc1cc2ccccc2cc1C(=O)NC(=S)Nc1cccc(C(=O)O)c1	STEP inh 41.6 | STEP conf inactive
Cc1cc(C(=O)NNC(=O)c2ccc(NC(=O)CC#N)cc2)c(C)o1	none
CCOC(=O)c1ccccc1N/C=C1\CCCCC1=O	STEP inh 57.6 | STEP conf inactive
CCOC(=O)N1CCC(N(CCN(C)C)C(=S)Nc2ccc(Oc3ccccc3)cc2)CC1	STEP inh 91.6 | STEP conf 61.3
CCOC(=O)C1(C)CCN1C(=O)c1ccc(F)c(Cl)c1 (stereo unspecified)	none (no result: Scp-1 inhibitor)
COC(=O)c1ccc([N+](=O)[O-])cc1N1C(=O)C2C3CCC(C3)C2C1=O (stereo unspecified)	STEP inh 63.8 | STEP conf inactive
CCOC(=O)c1c(NC(=O)OC)sc(C(=O)N(CC)CC)c1C	STEP inh 81.8 | STEP conf 52.1
Cc1cccc(NC(=O)c2ncn3c2C(=O)NC[C@H]3C)c1	none (no result: Scp-1 inhibitor)
COc1ccc(/C=C/C(=O)c2ccccc2O)cc1CN1CCOCC1	STEP inh 52.3 | STEP conf inactive
COc1ccc(/C=N/NC(=O)c2nnn(-c3nonc3N)c2CN(C)c2ccccc2)cc1	STEP inh 72.7 | STEP conf inactive
O=C(C1CCC(=O)N(C2CC2)C1)N1CCN(c2cccc(Cl)c2)CC1 (stereo unspecified)	none

Screens as filed in PubChem.
